T cruzi growth-1: T. cruzi proliferation inhibition; T. cruzi beta-gal in NIH3T3, GalScreen luminescence, 90 h; inhibition, % at 8.34 µM; 77,000 compounds, 5.9% hits; AID 624255;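 active = mean inhibition above about 93%, with at least 55% of replicates each passing it, limit read from the data, passing the limit was not always enough; inconclusive = only one of those two conditions holds; inactive = neither condition holds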
KDM4C inh: KDM4C (human) demethylase inhibition; GST-KDM4C 2-372, H3K9me3 peptide, LANCE TR-FRET; 96,000 compounds, 0.15% hits; inhibition, % at 12.5 µM;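 active = mean replicate inhibition above about 25%, with at least 55% of replicates also reaching it, limit read from the data, passing the limit was not always enough; inconclusive = only one of those two conditions met; inactive = neither condition met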
Target sequence (Q9H3R0 2-372 limits assumed): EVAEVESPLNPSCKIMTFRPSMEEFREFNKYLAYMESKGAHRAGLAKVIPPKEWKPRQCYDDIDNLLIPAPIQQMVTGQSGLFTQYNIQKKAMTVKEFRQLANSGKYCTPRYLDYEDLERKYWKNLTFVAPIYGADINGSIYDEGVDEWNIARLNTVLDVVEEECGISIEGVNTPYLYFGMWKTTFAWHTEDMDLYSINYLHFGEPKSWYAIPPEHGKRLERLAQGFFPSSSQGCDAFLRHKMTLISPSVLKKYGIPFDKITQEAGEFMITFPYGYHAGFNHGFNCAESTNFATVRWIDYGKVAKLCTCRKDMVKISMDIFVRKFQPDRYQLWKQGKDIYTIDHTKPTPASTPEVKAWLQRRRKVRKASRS
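Test system: N-terminal GST-fused human GASC-1 (KDM4C) fragment, residues 2-372; quantity: GASC-1 enzyme at 10 nM final in reaction; dosing: single dose; schedule: 30 min demethylation and 1 h detection at room temperature; signal: LANCE TR-FRET, excitation 340 nm, emissions 618 and 671 nm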
IDH1 R132H inh: inhibitors of human IDH1 R132H | O75874 | IDH1 R132H reductase, diaphorase/resazurin fluorescence, 60 min | inhibition, % at 10 µM | 70,000 compounds, 0.18% hits; in the data active = inhibition above about 34%; inconclusive = no clear call, values can overlap the other calls; inactive = below about 11%
Target sequence (O75874 whole entry R132H): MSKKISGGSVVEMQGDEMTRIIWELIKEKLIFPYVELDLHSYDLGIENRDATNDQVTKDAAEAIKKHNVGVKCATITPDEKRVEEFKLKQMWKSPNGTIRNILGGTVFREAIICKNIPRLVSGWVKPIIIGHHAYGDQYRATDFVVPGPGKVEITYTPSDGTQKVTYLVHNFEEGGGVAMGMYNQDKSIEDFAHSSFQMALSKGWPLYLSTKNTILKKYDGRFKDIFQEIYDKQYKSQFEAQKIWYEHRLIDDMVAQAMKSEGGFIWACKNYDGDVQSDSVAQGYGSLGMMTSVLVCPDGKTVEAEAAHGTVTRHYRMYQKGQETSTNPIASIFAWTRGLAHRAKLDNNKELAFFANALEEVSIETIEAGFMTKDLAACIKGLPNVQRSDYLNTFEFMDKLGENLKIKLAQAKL
Pf Dd2 inh: inhibitors of Plasmodium falciparum Dd2 growth; P. falciparum Dd2 growth, SYBR Green, 72 h; active compounds read low; 94,000 compounds, 2.3% hits; activity change, % at 10 µM; in the data active = activity change below about -80%; inconclusive = no clear call, values can overlap the other calls
T cruzi growth-2: blocks T. cruzi growth in NIH3T3 host cells; shares compounds with T cruzi growth-1; T. cruzi beta-gal in NIH3T3, GalScreen luminescence, 90 h; inhibition, % at 8.35 µM; 5,600 compounds, 72% hits;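 active = mean replicate inhibition above about 95% and at least 55% of replicates individually reaching it, limit read from the data; inconclusive = only one of the two criteria is met; inactive = neither criterion is met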
T cruzi growth-3: inhibitors of T. cruzi proliferation; T. cruzi beta-gal in NIH3T3, GalScreen luminescence, 90 h; AID 651740; 5,600 compounds, 21% hits; shares compounds with T cruzi growth-1; inhibition, % at 2.09 µM;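 active = mean inhibition above about 95%, with at least 55% of replicates also reaching it, limit read from the data; inconclusive = meets just one of the two conditions; inactive = meets neither condition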
NIH3T3 tox: NIH/3T3 (mouse) viability loss; cytotoxicity (signal decrease), % at 8.35 µM; 5,600 compounds, 14% hits; shares compounds with T cruzi growth-1; NIH/3T3 viability, CellTiter-Glo ATP luminescence, 90 h;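 active = mean signal decrease across replicates above about 35% based on untreated-well scatter, with enough replicates individually passing, limit read from the data; inconclusive = no rule stated though some were filed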
NIH3T3 tox 2: cytotoxicity in mouse NIH/3T3 fibroblasts; NIH/3T3 viability, CellTiter-Glo ATP luminescence, 90 h; 5,600 compounds, 56% hits; inhibition, % at 24.9 µM; shares compounds with T cruzi growth-1;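 active = mean loss of cell viability signal at or above a set limit, and enough replicates individually reaching it; inconclusive = meets only the mean limit or only the replicate share; inactive = meets neither condition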
Each line names hits and unclear results; the compound was inactive in the other large screens (follow-up assays come after a bar, where shown); ! = a repeat was not active. Compounds with a hit are over-represented: about 5.9% of the library has one in this group of screens.

COc1ccc(S(=O)(=O)Nc2ccc3c(c2)C(=O)N([C@H](C)CO)C[C@H](C)[C@@H](CN(C)S(=O)(=O)c2ccc(Cl)cc2)OCCCC[C@@H](C)O3)cc1	T cruzi growth-1 101.2 | T cruzi growth-2 108.1 | T cruzi growth-3 inactive | NIH3T3 tox inactive | NIH3T3 tox 2 36.5
COC(=O)c1cc(NC(=O)CSc2nc(Nc3ccccc3)nc(N3CCOCC3)n2)ccc1Cl	none (no result: T cruzi growth-1, KDM4C inh, Pf Dd2 inh)
C[C@H]1CN([C@@H](C)CO)S(=O)(=O)c2ccc(C#CCN(C)C)cc2O[C@@H]1CN(C)C(=O)C1CCC1	T cruzi growth-1 105 (no result: IDH1 R132H inh) | T cruzi growth-2 106 | T cruzi growth-3 inactive | NIH3T3 tox inactive | NIH3T3 tox 2 inactive
COc1cccc(NC(=O)N(C)C[C@@H]2Oc3cc(/C=C/c4ccccc4)ccc3S(=O)(=O)N([C@H](C)CO)C[C@H]2C)c1	none (no result: T cruzi growth-1)
O=C(C[C@H]1CC[C@@H]2[C@H](COC[C@H](O)CN2CCc2ccccc2)O1)NCc1ccc(Oc2ccccc2)cc1	T cruzi growth-1 102.7 (no result: IDH1 R132H inh) | T cruzi growth-2 101.7 | T cruzi growth-3 inactive | NIH3T3 tox inactive | NIH3T3 tox 2 106.6
N#C[C@@H]1[C@@H](c2ccc(-c3cccc(F)c3)cc2)[C@H](CO)N1S(=O)(=O)c1cccc(F)c1	T cruzi growth-1 99 (no result: IDH1 R132H inh) | T cruzi growth-2 102 | T cruzi growth-3 inactive | NIH3T3 tox 41 | NIH3T3 tox 2 107
CN1C(=O)c2cc(NC(=O)c3cccc(Cl)c3)ccc2OC[C@H]2O[C@@H](CC(=O)NC3CCCCC3)CC[C@@H]21	none (no result: T cruzi growth-1, IDH1 R132H inh)
C[C@@H]1CN([C@H](C)CO)C(=O)c2cc(/C=C/c3ccccc3)cnc2O[C@H]1CN(C)Cc1ccc2c(c1)OCO2	T cruzi growth-1 121.4 | T cruzi growth-2 100.2 | T cruzi growth-3 inconclusive | NIH3T3 tox 38.4 | NIH3T3 tox 2 104.3
C[C@H](CO)N1C[C@H](C)[C@H](CN(C)Cc2ccc(Cl)c(Cl)c2)Oc2ccc(NC(=O)Nc3cccc4ccccc34)cc2C1=O	none
C[C@H]1CN([C@@H](C)CO)S(=O)(=O)c2ccc(C3=CCCC3)cc2O[C@H]1CN(C)S(=O)(=O)c1ccc(F)cc1	T cruzi growth-1 121 | T cruzi growth-2 106 | T cruzi growth-3 inactive | NIH3T3 tox inactive | NIH3T3 tox 2 inactive
C[C@@H]1CN([C@@H](C)CO)S(=O)(=O)c2ccc(-c3ccncc3)cc2O[C@@H]1CN(C)Cc1ccncc1	T cruzi growth-1 105 | T cruzi growth-2 100 | T cruzi growth-3 inactive | NIH3T3 tox 36 | NIH3T3 tox 2 65
O=C(NCCN1CCOCC1)C1COc2ccccc2O1 (stereo unspecified)	none (no result: T cruzi growth-1, KDM4C inh, Pf Dd2 inh)
COc1cc(C[C@@H]2COC(c3ccc(O[C@@H]4O[C@H](CO)[C@@H](O)[C@H](O)[C@H]4O)c(OC)c3)[C@@H]2CO)ccc1O[C@@H]1O[C@H](CO)[C@@H](O)[C@H](O)[C@H]1O (stereo partly specified)	none (no result: T cruzi growth-1, KDM4C inh, Pf Dd2 inh)
Cc1ccc(S(=O)(=O)N(C)C[C@H]2Oc3cc(-c4cccc(F)c4)ccc3S(=O)(=O)N([C@H](C)CO)C[C@H]2C)cc1	T cruzi growth-1 120.7 | T cruzi growth-2 101.8 | T cruzi growth-3 inactive | NIH3T3 tox inactive | NIH3T3 tox 2 43.0
C[C@H](CO)N1C[C@H](C)[C@H](CN(C)C)Oc2c(NC(=O)CCCCCC(=O)Nc3ccccc3N)cccc2C1=O	none (no result: T cruzi growth-1, IDH1 R132H inh)
O=C(C1CCCC1)N1CC[C@@H]2[C@H](CO)Nc3ccc(-c4cccc(F)c4)cc3[C@@H]21	none (no result: T cruzi growth-1, IDH1 R132H inh)
O=C(N/N=C/c1cccc(Br)c1)c1ccccc1O	none (no result: T cruzi growth-1, KDM4C inh, Pf Dd2 inh)
O=C(C1CCCC1)N1CC[C@H]2[C@H](CO)Nc3ccc(C#Cc4ccc(F)cc4)cc3[C@H]21	none (no result: T cruzi growth-1, KDM4C inh, IDH1 R132H inh)
O=C(C1CC1)N1CC[C@H]2[C@H](CO)Nc3ccc(-c4cccc(F)c4)cc3[C@H]21	T cruzi growth-1 116 (no result: IDH1 R132H inh) | T cruzi growth-2 99 | T cruzi growth-3 inactive | NIH3T3 tox inactive | NIH3T3 tox 2 inactive
N#Cc1cccc(-c2ccc3c(c2)[C@@H]2[C@@H](CCN2S(=O)(=O)c2ccccc2)[C@H](CO)N3)c1	none (no result: IDH1 R132H inh)
O=C(C[C@@H]1CC[C@H]2[C@@H](COC[C@@H](O)CN2Cc2ccc(Oc3ccccc3)cc2)O1)Nc1nccs1	T cruzi growth-1 116.6 (no result: IDH1 R132H inh) | T cruzi growth-2 101.2 | T cruzi growth-3 inactive | NIH3T3 tox inactive | NIH3T3 tox 2 97.4
CC(C)C1C(=O)N(S(C)(=O)=O)[C@@H]2CCN(C(=O)/C=C/CN3CCCCC3)[C@@H]12 (stereo partly specified)	none (no result: T cruzi growth-1, KDM4C inh, Pf Dd2 inh)
O=C(CN1CCOCC1)N1CCCCN2[C@H](CO)[C@H](c3ccc(-c4ccccc4)cc3)[C@H]2C1	none (no result: IDH1 R132H inh)
O=S(=O)(c1cccs1)N1CCCCN2[C@H](CO)[C@@H](c3ccc(/C=C/c4ccccc4)cc3)[C@@H]2C1	T cruzi growth-1 97 (no result: IDH1 R132H inh) | T cruzi growth-2 105 | T cruzi growth-3 inactive | NIH3T3 tox inactive | NIH3T3 tox 2 inactive
COc1ccc(-c2nnc(SCC(=O)Nc3cccc(SC)c3)o2)cc1	none (no result: T cruzi growth-1, KDM4C inh, Pf Dd2 inh)
Cc1noc(C)c1S(=O)(=O)N(C)C[C@H]1OCCCC[C@H](C)Oc2ccc(NS(=O)(=O)c3ccc(Cl)cc3)cc2C(=O)N([C@@H](C)CO)C[C@@H]1C	none (no result: IDH1 R132H inh)
O=C(C[C@@H]1C[C@H]2c3cc(NC(=O)NC4CCCC4)ccc3O[C@H]2[C@H](CO)O1)NCc1ccccc1	T cruzi growth-1 102 | T cruzi growth-2 inactive | T cruzi growth-3 inactive | NIH3T3 tox inactive | NIH3T3 tox 2 inactive
Cc1ccccc1-c1ccc([C@H]2[C@@H](CO)N3CCCCN(C(=O)Nc4ccccc4)C[C@H]23)cc1	none (no result: IDH1 R132H inh)
C[C@@H]1CCCCO[C@H](CN(C)C(=O)C2CCCCC2)[C@H](C)CN([C@@H](C)CO)C(=O)c2cc(NS(=O)(=O)c3ccc(Cl)cc3)ccc2O1	T cruzi growth-1 inconclusive (no result: IDH1 R132H inh) | T cruzi growth-2 inconclusive | T cruzi growth-3 inactive | NIH3T3 tox inactive | NIH3T3 tox 2 95.4
Cc1cc(NC(=O)CN(c2ccc(Cl)c(C(F)(F)F)c2)S(C)(=O)=O)ccc1Br	none (no result: T cruzi growth-1, KDM4C inh, Pf Dd2 inh)
N#C[C@@H]1[C@H](c2ccc(C3=CCCCC3)cc2)[C@@H](CO)N1S(=O)(=O)c1cccc(F)c1	T cruzi growth-1 98 (no result: IDH1 R132H inh) | T cruzi growth-2 inconclusive | T cruzi growth-3 inactive | NIH3T3 tox inactive | NIH3T3 tox 2 104
CO[C@H](CN(C)C(=O)Nc1ccc(C(F)(F)F)cc1)[C@@H](C)CN(Cc1ccccc1Cl)[C@@H](C)CO	T cruzi growth-1 100.6 | T cruzi growth-2 100.7 | T cruzi growth-3 inactive | NIH3T3 tox 46.8 | NIH3T3 tox 2 103.6
Cc1ccccc1-c1nc(C#N)c(NCCN2CCOCC2)o1	none (no result: T cruzi growth-1, KDM4C inh, Pf Dd2 inh)
COc1cc(S(=O)(=O)Nc2ccncc2)c(OC)cc1Cl	none (no result: T cruzi growth-1, KDM4C inh, Pf Dd2 inh)
Cn1ccnc1SCC(=O)Nc1cccc(F)c1	none (no result: T cruzi growth-1, KDM4C inh, Pf Dd2 inh)
